Results of several laboratories.
Lines come from different studies, so protocols differ.
Organism: Pseudomonas aeruginosa

Structure (SMILES) | effect on | method | strain | concentration | time | measurement | result
CC(C)Oc1c(NC(=O)c2ccc(NC(=O)[C@H](CC(N)=O)NC(=O)c3ccc(CNC(=O)c4ccc(C#N)cc4)cc3)cc2)ccc(C(=O)Nc2ccc(C(=O)O)cc2)c1O | microbial growth |  | PA14 |  |  | MIC | > 64 µg/mL
CC(C)c1ccc(O)c(=O)cc1 | microbial growth | broth dilution | ATCC27853 |  |  | MIC80 | > 71.4 µM
COc1cc(C=Cc2cc(-c3ccccc3)nc(O)n2)ccc1O | microbial growth | disc diffusion | ATCC27853 | 250 µg/mL |  | inhibition zone | 6 mm
CCCCCCCCCCCC(=O)Oc1c(C)c(O)c(C(=O)/C=C/c2ccccc2)c(OC)c1C | microbial killing | broth dilution | ATCC27853 |  |  | MBC | > 5000 µg/mL
CC1(C)SC2C(NC(=O)C(NC(=O)C3=C(O)C(Cc4ccsc4)NC3=O)c3ccccc3)C(=O)N2C1C(=O)O (stereo not drawn) | microbial growth | well diffusion | PAO1 | 200 µM |  | inhibition zone | 11 mm
O=C(Sc1cccccc1=O)c1ccccc1C(F)(F)F | microbial growth | broth dilution | ATCC27853 |  |  | MIC80 | > 71.4 µM
O=c1[nH]cc(F)c(=O)[nH]1 | microbial killing | broth dilution |  |  | 48 h | MBC | 8 µg/mL
CC(C)Oc1c(NC(=O)c2ccc(NC(=O)[C@H](CC(N)=O)NC(=O)c3ccc(NC(=O)c4ccc(C5(C(F)(F)F)N=N5)cc4)cc3)cc2)ccc(C(=O)Nc2ccc(C(=O)O)cc2)c1O | microbial growth |  | PA14 |  |  | MIC | > 64 µg/mL
COc1c(C)c(OC(C)=O)c(C)c(OC(C)=O)c1C(=O)/C=C/c1ccccc1 | microbial killing | broth dilution | ATCC27853 |  |  | MBC | > 5000 µg/mL
CC(C)Oc1c(NC(=O)c2ccc(NC(=O)[C@H](CC(N)=O)NC(=O)c3cccc(NC(=O)c4ccc(C#N)cc4)c3)cc2)ccc(C(=O)Nc2ccc(C(=O)O)cc2)c1O | microbial growth |  | PA14 |  |  | MIC | > 64 µg/mL
O=C(Sc1cccccc1=O)c1ccccc1 | microbial growth | broth dilution | ATCC27853 |  |  | MIC80 | > 71.4 µM
CCCCCCCC(=O)Oc1c(C)c(O)c(C(=O)/C=C/c2ccccc2)c(OC)c1C | microbial killing | broth dilution | ATCC27853 |  |  | MBC | > 5000 µg/mL
CC1(C)S[C@@H]2[C@H](NC(=O)[C@H](N)c3ccc(O)cc3)C(=O)N2[C@H]1C(=O)O | microbial growth | disc diffusion | ATCC27853 | 250 µg/mL |  | inhibition zone | 9.38 mm
CN1CC(O)=C(C(=O)NC(C(=O)NC2C(=O)N3C2SC(C)(C)C3C(=O)O)c2ccccc2)C1=O (stereo not drawn) | microbial growth | well diffusion | PAO1 | 200 µM |  | inhibition zone | 12.3 mm
COc1cc(C=Cc2cc(-c3ccc(N(C)C)cc3)nc(O)n2)ccc1O | microbial growth | disc diffusion | ATCC27853 | 500 µg/mL |  | inhibition zone | 7.67 mm
C#CCCCCCCCCCCCC(O)CC(O)CO (stereo not drawn) | microbial growth | broth dilution | ATCC27853 |  |  | IC50 | > 200 µg/mL
COc1c(C)c(OC(=O)c2ccccc2)c(C)c(O)c1C(=O)/C=C/c1ccccc1 | microbial killing | broth dilution | ATCC27853 |  |  | MBC | > 5000 µg/mL
CCn1cc(C(=O)O)c(=O)c2cc(F)c(N3CCNCC3)cc21 | microbial killing | broth dilution | ATCC9027 |  |  | MBC | 2 µM
